The source of these data is ChEMBL document CHEMBL2396573, “Synthesis and evaluation of 8-amino-[1,2,4]triazolo[4,3-a]pyridin-3(2H)-one derivatives as glycogen synthase kinase-3 (GSK-3) inhibitors” (Bioorg Med Chem Lett, 2013).

The IC50 is the concentration needed to halve the response being measured. Broadly, the EC50 is the concentration giving half of the maximal effect.

Assay [1] deals with Glycogen synthase kinase-3 (Homo sapiens, UniProt P49840+P49841). The experiment in a line: Inhibition of recombinant human GSK3 using YRRAAVPPSPSLSRHSSPHQ(pS)EDEEE as substrate preincubated for 10 mins followed by [33P-gamma]-ATP addition measured after 30 mins by liquid scintillation counting analysis. Type of assay: protein assay. Put shortly: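 Reaction started with 1 µM ATP […] 33P-γ-ATP, run 30 min at 30 °C, and stopped with 3% phosphoric acid. Product captured on P81 paper and read by scintillation counting. IC50 is the mean of triplicates.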

Assay [2] is described as follows: Inhibition of GSK3 in rat […] cells assessed as reduction in glucose production after overnight incubation by fluorescence assay. Type of assay: cell-based. In a few lines:
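Rat hepatoma H4IIE cells grown in DMEM + 10% FBS, 2 mM L-glutamine and penicillin–streptomycin at 37 °C, 5% CO2, and passaged at 75% confluence. Plated at 100,000 cells/well, attached ~3 h, then PBS-washed and held overnight in glucose- and serum-free DMEM with 20 mM lactate and 2 mM pyruvate. Compounds, diluted in this medium, added overnight. Glucose in medium read with Amplex Red/glucose oxidase (30 min, dark; ex 560/em 615 nm); mean of triplicates.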

As to `Nc1cccn2c(=O)[nH]nc12`, in assay [1], the IC50 was more than 50 µM.

As to `COc1ccc(OCCNc2cccn3c(=O)[nH]nc23)cc1`, the IC50 in assay [1] was 13 µM.

For `Cc1cc(NCCCc2ccc(N)cc2)c2n[nH]c(=O)n2c1.Cl`, the IC50 in assay [1] was determined as 1.01 µM. The EC50 in assay [2] came out at 18.4 µM.

`Cc1cc(NCCCc2ccc(C)nc2)c2n[nH]c(=O)n2c1.Cl`: the IC50 in assay [1] worked out at 0.309 µM. Moreover, the half-maximal effective concentration (EC50) in assay [2] came out at 1.25 µM.

As to `Cc1cc(NCCCc2ccnc(Cl)c2)c2n[nH]c(=O)n2c1.Cl`, in assay [1], the IC50 was 0.774 µM. Moreover, in assay [2], the concentration for a half-maximal effect (EC50) came out at 12.1 µM.

Turning to `Cc1cc(NCCCc2cccnc2)c2n[nH]c(=O)n2c1.Cl`, the IC50 in assay [1] worked out at 0.354 µM. Further, the EC50 in assay [2] was found to be 5.44 µM.

In the case of `Cc1cc(N(C)CCCc2ccccn2)c2n[nH]c(=O)n2c1.Cl`, the IC50 in assay [1] amounted to 50 µM.

Regarding `Cc1cc(NCCCN2CCNCC2)c2n[nH]c(=O)n2c1.Cl`, the IC50 in assay [1] was more than 50 µM.

On to `Cl.O=c1[nH]nc2c(NCCCc3cccc(OCCN4CCOCC4)c3)cc(Cl)cn12`, for which the IC50 in assay [1] is 0.247 µM. In assay [2], the EC50 turned out to be 3.84 µM.

With `Cc1cc(NCCCn2ccnc2)c2n[nH]c(=O)n2c1.Cl`, the IC50 in assay [1] came out at 1.36 µM. Besides, the EC50 in assay [2] was determined as 13.3 µM.

Regarding `Cl.O=c1[nH]nc2c(NCCCc3ccnc(Cl)c3)cc(Cl)cn12`, in assay [1], the IC50 amounted to 0.199 µM. In addition, the EC50 in assay [2] is 2.63 µM.

For the compound `Cl.Nc1cc(CCCNc2cc(Cl)cn3c(=O)[nH]nc23)ccn1`, the IC50 in assay [1] was 0.249 µM. Further, the EC50 in assay [2] was 2.36 µM.
